Measurements of several laboratories.
Each line is one published result; the experiments were not run side by side.
Sample: plasma

With `CN(C)C(=O)Oc1cc(OC(=O)N(C)C)cc(-c2cc3ccc(O)cc3o2)c1` the AUC(0-inf) was 26.2 ng·h/mL (male rat; oral; 5 mg/kg).
`Cl.Cl.O=C(CCN1CCCCC1)c1ccc(-c2ccc(C(=O)CCN3CCCCC3)cc2)cc1` has an AUC(0-t) of 251 ng·h/mL (Sprague-Dawley rat; intravenous; 5 mg/kg).
The AUC(0-t) of `[2H]C([2H])([2H])n1cc2cc(Nc3nc(=O)n(Cc4ncn(C)n4)c(=O)n3Cc3cc(F)c(F)cc3F)c(Cl)cc2n1` is reported as 334000 ng·h/mL (male Sprague-Dawley rat; oral; 25 mg/kg).
`CCCCCn1cc(C(=O)Nc2cccc3ccccc23)c2ccccc21` gave an AUC(0-t) of 4240 ng·h/mL (male Long-Evans rat; intraperitoneal; 3 mg/kg).
`N=c1c2c(-c3ccccc3)c(-c3ccccc3)n(Cc3ccccc3)c2ncn1[C@H]1CC[C@H](O)CC1` has an AUC(0-inf) of 1500 ng·h/mL (male Sprague-Dawley rat; oral; 2 mg/kg; single dose).
With `Cn1cnc(Cn2c(=O)[nH]/c(=N\c3cc4cn(C)nc4cc3Cl)n(Cc3cc(F)c(F)cc3F)c2=O)n1` the AUC(0-t) was 81000 ng·h/mL (male Sprague-Dawley rat; intravenous; 5 mg/kg).
`CCC[C@@](N)(CO)CCc1ccc(OCCCCCC(C)C)cc1` has an AUC(0-t) of 6.18 µM·h (rat; oral; 30 mg/kg).
The AUC(0-t) of `CC(C)(C)[C@H](NC(=O)[C@H](CCONC(=N)N)NC(=O)Cc1ccc(CNC(=N)N)cc1)C(=O)N[C@@H](CCONC(=N)N)C(=O)NCc1ccc(C(=N)N)cc1` is reported as 9350 ng·h/mL (male Sprague-Dawley rat; intraperitoneal; 2.5 mg/kg).
With `COC(=O)C(NC(=O)c1cn(CCCCCF)c2ccccc12)C(C)(C)C` (stereo not drawn) the AUC(0-t) was 17 ng·h/mL (male Sprague-Dawley rat; subcutaneous; 100 µg/kg).
`[2H]C([2H])(c1cc(F)c(F)cc1F)n1c(=O)n(Cc2ncn(C)n2)c(=O)[nH]/c1=N\c1cc2cn(C)nc2cc1Cl` has an AUC(0-t) of 78000 ng·h/mL (male Sprague-Dawley rat; intravenous; 5 mg/kg).
For `O=C([O-])C(=O)[O-].[NH-][C@@H]1CCCC[C@H]1[NH-].[Pt+4]` (relative stereo), the AUC(0-inf) was 170 ng·h/mL (rat; oral; 10 mg/kg).
For `CCCCCn1nc(C(=O)Nc2cccc3ccccc23)c2ccccc21`, the AUC(0-t) was 304 ng·h/mL (male Long-Evans rat; intraperitoneal; 3 mg/kg).
